The source of these data is ChEMBL document CHEMBL3576850 (J Nat Prod, 2015).

Assay [1] is described as follows: Inhibition of recombinant his-tagged methicillin-resistant Staphylococcus aureus pyruvate kinase expressed in Escherichia coli BL-21(DE3) using PEP as substrate after 5 mins by L-LDH coupled assay.
Assay [2] addresses Pyruvate kinase PKM (Homo sapiens) (UniProt P14618). In words: Inhibition of recombinant his-tagged human pyruvate kinase M1 expressed in Escherichia coli BL-21(DE3) using PEP as substrate at 5 uM after 5 mins by L-LDH coupled assay relative to control. In outline: (§1)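 His-tagged human PK isoform in a continuous rabbit muscle L-LDH-coupled assay, read as 340 nm absorbance change. Compounds added from DMSO, final DMSO ≤1%. Three measurements, each in triplicate.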

The target is the same in assay [3]. The experiment in a line: Inhibition of recombinant his-tagged human pyruvate kinase M2 expressed in Escherichia coli BL-21(DE3) using PEP as substrate at 5 uM after 5 mins by L-LDH coupled assay relative to control. In outline: as §1
Assay [4] has as its target Pyruvate kinase PKLR (Homo sapiens) (UniProt P30613). In words: Inhibition of recombinant his-tagged human pyruvate kinase R expressed in Escherichia coli BL-21(DE3) using PEP as substrate at 5 uM after 5 mins by L-LDH coupled assay relative to control. In outline:
as §1

For assay [5] the target is unchanged. The experiment in a line: Inhibition of recombinant his-tagged human pyruvate kinase L expressed in Escherichia coli BL-21(DE3) using PEP as substrate at 5 uM after 5 mins by L-LDH coupled assay relative to control. The gist of the method: as §1
The target in assay [6] is Pyruvate kinase PKM (Homo sapiens) (UniProt P14618). The experiment in a line: Inhibition of recombinant his-tagged human pyruvate kinase M1 expressed in Escherichia coli BL-21(DE3) using PEP as substrate at 10 uM after 5 mins by L-LDH coupled assay relative to control. In outline: as §1
Chain of Pyruvate kinase PKM (Homo sapiens) (P14618 2-531 limits assumed): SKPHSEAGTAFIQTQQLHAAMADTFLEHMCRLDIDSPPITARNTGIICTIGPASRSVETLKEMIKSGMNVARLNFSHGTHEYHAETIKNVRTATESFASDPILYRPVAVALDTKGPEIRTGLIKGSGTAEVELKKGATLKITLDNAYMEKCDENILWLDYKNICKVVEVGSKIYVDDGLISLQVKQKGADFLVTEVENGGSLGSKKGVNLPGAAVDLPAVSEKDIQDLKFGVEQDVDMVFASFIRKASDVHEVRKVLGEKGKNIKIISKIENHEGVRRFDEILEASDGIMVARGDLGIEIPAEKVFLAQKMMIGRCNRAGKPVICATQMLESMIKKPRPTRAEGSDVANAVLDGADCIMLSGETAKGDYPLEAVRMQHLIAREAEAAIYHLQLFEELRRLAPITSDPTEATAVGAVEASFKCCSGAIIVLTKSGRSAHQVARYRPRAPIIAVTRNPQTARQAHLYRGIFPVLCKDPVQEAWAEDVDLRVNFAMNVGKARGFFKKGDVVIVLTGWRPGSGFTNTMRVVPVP
Assay [7] shares this target. The experiment in a line: Inhibition of recombinant his-tagged human pyruvate kinase M2 expressed in Escherichia coli BL-21(DE3) using PEP as substrate at 10 uM after 5 mins by L-LDH coupled assay relative to control. The gist of the method:
as §1

Assay [8] concerns the target Pyruvate kinase PKLR (Homo sapiens) (UniProt P30613). In words: Inhibition of recombinant his-tagged human pyruvate kinase R expressed in Escherichia coli BL-21(DE3) using PEP as substrate at 10 uM after 5 mins by L-LDH coupled assay relative to control. In outline: as §1
Assay [9] has the same target. In words: Inhibition of recombinant his-tagged human pyruvate kinase L expressed in Escherichia coli BL-21(DE3) using PEP as substrate at 10 uM after 5 mins by L-LDH coupled assay relative to control. In outline: as §1
The subject of assay [10] is Staphylococcus aureus. In words: Antibacterial activity against methicillin-susceptible Staphylococcus aureus RN4220 by 2-fold serial broth microdilution method. The class given is functional. (In general: Broth dilution looks for growth in wells or tubes with falling amounts of substance.)
Assay [11] deals with Staphylococcus aureus. The experiment in a line: Antibacterial activity against methicillin-resistant Staphylococcus aureus 252 by 2-fold serial broth microdilution method. The class given is functional.

Molecules are shown by their SMILES. In brackets after ≈: the same amount, converted by molar mass. Activity calls are given as the source filed them. No cut-off for these calls is given here. Bounds are passed on as bounds.

For orientation: IC50 means the concentration needed to halve the response being measured. A word on the inhibition: it is the percentage by which the read-out fell short of the control. In general, MIC refers to the lowest concentration found to suppress growth. Lower therefore signals greater potency.

Chain of Pyruvate kinase PKLR (Homo sapiens) (P30613 whole entry, looked up): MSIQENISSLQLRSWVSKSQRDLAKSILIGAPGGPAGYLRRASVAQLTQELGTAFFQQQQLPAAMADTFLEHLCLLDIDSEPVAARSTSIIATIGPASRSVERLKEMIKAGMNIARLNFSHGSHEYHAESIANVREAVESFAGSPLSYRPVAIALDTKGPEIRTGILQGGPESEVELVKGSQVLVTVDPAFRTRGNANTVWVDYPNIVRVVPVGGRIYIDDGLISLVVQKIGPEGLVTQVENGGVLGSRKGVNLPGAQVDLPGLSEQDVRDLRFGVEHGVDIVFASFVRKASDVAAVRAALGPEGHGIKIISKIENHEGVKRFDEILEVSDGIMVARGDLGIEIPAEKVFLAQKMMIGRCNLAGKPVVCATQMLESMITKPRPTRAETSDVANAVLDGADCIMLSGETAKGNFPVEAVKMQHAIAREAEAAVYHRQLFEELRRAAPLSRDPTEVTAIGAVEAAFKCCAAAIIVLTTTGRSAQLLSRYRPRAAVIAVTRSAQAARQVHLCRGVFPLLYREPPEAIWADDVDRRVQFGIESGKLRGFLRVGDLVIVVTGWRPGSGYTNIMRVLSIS

As to `O=C(c1nc(-c2c[nH]c3cc(I)ccc23)c[nH]1)c1c[nH]c2cc(I)ccc12`, the IC50 in assay [1] worked out at 3.3 nM. For the same compound, the inhibition was 0% in [2], 0% in assay [3], less than 40% in assay [4] and less than 40% in [5].

Regarding `O=C(c1nc(-c2c[nH]c3ccc(Br)cc23)c[nH]1)c1c[nH]c2ccc(Br)cc12`, in assay [1], the IC50 worked out at 6.4 nM. In addition, the inhibition in assay [2] was 0%; in assay [3], 0%; in assay [4] it was less than 40%; in assay [5], less than 40%.

For the compound `O=C(c1nc(-c2c[nH]c3cc(Cl)ccc23)c[nH]1)c1c[nH]c2cc(Cl)ccc12`, the IC50 in assay [1] was 1.5 nM. Besides, the inhibition was 0% in assay [2], 0% in assay [3], less than 40% in [4] and less than 40% in assay [5].

Take `O=C(c1ncc(-c2c[nH]c3cc(Br)ccc23)[nH]1)c1c[nH]c2cc(Br)ccc12`: the inhibition was 0% in assay [2], 0% in [3], less than 40% in assay [4] and less than 40% in assay [5].

Take `O=C(c1nc(-c2c[nH]c3c(Cl)cccc23)c[nH]1)c1c[nH]c2c(Cl)cccc12`: the 50% inhibitory concentration (IC50) in assay [1] turned out to be 26000 nM. The inhibition entry in assay [6], in assay [7], in [8] and in assay [9] was “inactive” each time.

For `O=C1NC[C@@H](c2c[nH]c3cc(Br)ccc23)N[C@H]1c1c[nH]c2cc(Br)ccc12` (relative stereo) [CIS-3,4-DIHYDROHAMACANTHIN B], the IC50 in [1] was found to be 16 nM. Moreover, the MIC in the assay on Staphylococcus aureus [10] amounted to 6.25 µg/mL (≈ 12.8 µM); against Staphylococcus aureus [11], 12.5 µg/mL (≈ 25.6 µM).

Take `O=C(c1nc(-c2c[nH]c3cc(F)ccc23)c[nH]1)c1c[nH]c2cc(F)ccc12`: the IC50 in assay [1] came out at 24 nM. Also, the inhibition result in assay [6], in assay [7], in assay [8] and in assay [9] was “inactive” in each case.

On to `O=C(c1nc(-c2c[nH]c3ccccc23)c[nH]1)c1c[nH]c2ccccc12`, for which the inhibition entry in [6], in assay [7], in assay [8] and in assay [9] was “inactive” in each case.
